HTRA1 inh: HTRA1 serine protease inhibitors, primary screen, biochemical, fluorescence polarization, HTS. Q92743. recombinant HTRA1, FP-rhodamine activity-based probe. inhibition, % at 5.96 µM. 340,000 tested, 0.5% active; in the data active means inhibition above about 36%;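 further: 0% = enzyme with DMSO and 100% = wells lacking enzyme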
mABHD4 FP: ABHD4 inhibitors, primary screen, biochemical, fluorescence polarization, mouse; (Lyso)-N-acylphosphatidylethanolamine lipase (Mus musculus), Q8VD66; purified mABHD4, FP-Rh probe fluorescence polarization; 370,000 tested, 0.54% active; inhibition, % at 8.92 µM;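 active means inhibition exceeding the mean over every tested compound plus 3 SD, cut at about 30% in these data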;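 further: 0% = plate median of compound wells and 100% = S159A mutant with DMSO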
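Assay system: mouse ABHD4 enzyme, wild type / Also added: fluorescent activity-based probe FP-Rh / Doses: single nominal dose of 8.92 µM, 0.89% DMSO final / Timing: 45 min compound pre-incubation plus 60 min probe step, 25 °C / Signal: FP readout, ex 525 nm / em 598 nm / Control set: S159A mutant/DMSO as 100%, compound-well median as 0%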
SIAE primary: human SIAE inhibitors, primary screen, biochemical, fluorescence polarization, FP-Rh probe, 1536-well HTS; Sialate O-acetylesterase (Homo sapiens), Q9HAT2; SIAE FP-Rh probe binding; inhibition, % at 9.66 µM; 370,000 tested, 0.69% active; AID 1053197, 2014;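 active means inhibition above a cutoff: mean of compounds within the control limits plus 3 SD of those, cut at about 17% in these data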;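 further: 0% = plate median of compound wells and 100% = probe without SIAE protein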
DAGLB inh: DAGLB lipase inhibitors, primary screen, biochemical, fluorescence, HTS | HEK293T DAGLB membrane lysate, EnzChek fluorogenic substrate | inhibition, % at 5.17 µM | 340,000 tested, 0.059% active | AID 504411, 2011; in the data active means inhibition above about 34%;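 further: 0% = enzyme with vehicle and 100% = wells lacking enzyme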
Target sequence (Q8NCG7 whole entry, looked up): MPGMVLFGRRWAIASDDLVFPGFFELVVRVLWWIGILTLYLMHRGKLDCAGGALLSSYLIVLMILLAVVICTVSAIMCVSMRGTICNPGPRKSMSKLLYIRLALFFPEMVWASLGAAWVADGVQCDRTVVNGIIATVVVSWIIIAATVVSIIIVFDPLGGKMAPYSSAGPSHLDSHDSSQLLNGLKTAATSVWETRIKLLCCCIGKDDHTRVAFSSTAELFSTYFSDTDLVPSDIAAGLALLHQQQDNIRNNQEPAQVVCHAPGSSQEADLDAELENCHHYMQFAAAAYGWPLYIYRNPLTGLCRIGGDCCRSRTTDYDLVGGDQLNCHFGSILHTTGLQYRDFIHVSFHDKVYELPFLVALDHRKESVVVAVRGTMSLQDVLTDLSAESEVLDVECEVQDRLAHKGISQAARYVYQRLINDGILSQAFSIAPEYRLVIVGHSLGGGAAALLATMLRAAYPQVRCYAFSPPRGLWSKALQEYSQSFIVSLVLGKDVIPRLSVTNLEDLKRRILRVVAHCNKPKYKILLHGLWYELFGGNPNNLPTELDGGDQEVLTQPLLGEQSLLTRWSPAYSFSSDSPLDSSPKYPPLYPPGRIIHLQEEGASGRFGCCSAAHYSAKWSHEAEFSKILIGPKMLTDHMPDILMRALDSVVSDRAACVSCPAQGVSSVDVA
TCR-CD3 inh: inhibitors of human TCR-CD3 interaction, primary screen, biochemical, fluorescence, TAMRA-labeled TCR probe; T-cell receptor (TCR); inhibition, % at 9.4 µM; 360,000 tested, 0.37% active;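 further: recombinant mutant TCR 2C K166C tagged with TAMRA read by polarization; 0% = receptor in buffer alone and 100% = receptor with positive control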
BSA TAMRA ctr: compounds interfering with TAMRA-BSA probe, counter-screen for TCR-CD3 interaction inhibitor project, biochemical, fluorescence, TAMRA-labeled BSA. AID 652035, 2013. shares compounds with TCR-CD3 inh. inhibition, % at 9.4 µM. 1,200 tested, 10% active. TAMRA-labeled BSA probe fluorescence counterscreen; in the data active means inhibition above about 23%;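 further: 0% = buffer low control and 100% = reference high control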
TCR-CD3 conf: TCR-CD3 interaction inhibitors, retest, confirmation, biochemical, fluorescence, TAMRA-labeled TCR probe; inhibition, % at 9.4 µM; 1,200 tested, 48% active; TAMRA-labeled TCR probe fluorescence binding assay; shares compounds with TCR-CD3 inh
* hit, by the source's call; . = no result given. A selection: hits, their analogues and other compounds. The true share with any hit is near 1.6%. Unless noted, no stated cut-off is given here; in the data, active means inhibition above about 19%; inactive means the rest.

SMILES | HTRA1 inh | mABHD4 FP | SIAE primary | DAGLB inh | TCR-CD3 inh | BSA TAMRA ctr | TCR-CD3 conf
Cc1ccc(SCc2cc(=O)[nH]c(N3CCOCC3)n2)cc1 | 3.1 | 0.0 | 1.7 | -1.8 | 19.4* | 4.6 | 2.4
CCOc1ccccc1NC(=O)C(OC(=O)c1ccc(NC(=O)CC#N)cc1)c1ccccc1 (stereo not drawn) | -101.8 | -48.4 | -87.5 | 1.7 | 20.3* | -3.4 | 3.9
CCCCN1CC(COc2ccc(OC)cc2)OCCS1(=O)=O (stereo not drawn) | . | 1.8 | -1.5 | . | 7.6 | . | .
C/C(=N\NC(=O)c1c(C)nc2ccccn12)c1ccc(O)cc1O | 9.1 | 14.0 | 4.8 | 3.0 | 49.4* | -12.5 | 36.6*
CC(C)NC(=O)NNC(=O)c1nn(-c2ccc(F)cc2)ccc1=O | 8.2 | 0.0 | -2.4 | -1.3 | 20.5* | 0.3 | 15.4
N#Cc1c(N)sc(=S)c2c1CCCCC2 | 26.2 | 35.5* | 3.4 | 3.4 | 25.5* | 21.2 | 26.3*
Cc1cc(C)nc(SCCC(=O)Nc2ccccc2C)n1 | 4.4 | 3.6 | -2.3 | -1.6 | 107.2* | 3.5 | 0.5
O=C(N/N=C/c1cc(Cl)cc([N+](=O)[O-])c1O)C1CC1 | 10.6 | 15.5 | 1.8 | 13.0 | 21.2* | -11.0 | 16.6
C=C1[C@@H](OC(C)=O)C=C[C@@]2(C)C=CC(=O)[C@@](C)(OC(C)=O)[C@@H]2[C@@H](OC(C)=O)[C@]2(O)[C@@H](C)C(=O)O[C@H]2[C@H]1Cl | . | -3.5 | 6.5 | . | 9.9 | . | .
Cc1cnc(C(=O)OCc2nc3ccsc3c(=O)[nH]2)cn1 | -0.8 | 5.5 | -3.1 | -5.9 | 28.2* | -13.4 | 16.3
CN(C)C1=NCCN1CCCC1CCCCC1 | 3.5 | 3.2 | 1.4 | 2.6 | 1.7 | . | .
CC1CCN(S(=O)(=O)c2ccc(NC(=O)Cn3nnc(-c4ccccc4F)n3)cc2)CC1 | -37.8 | -6.5 | -52.5 | -10.1 | 19.7* | 8.9 | 23.7*
COc1ccc(O)c(/C=N/NC(=O)c2c(C)nnn2-c2nonc2N)c1 | 4.3 | 4.6 | 4.4 | 2.0 | 25.5* | -4.5 | 10.1
CCN(CC)S(=O)(=O)c1ccc(NC(=O)COC(=O)c2ccc(NC(=O)CC#N)cc2)cc1 | -24.4 | 12.1 | -37.3 | -1.4 | 19.7* | -3.2 | -0.2
Cc1c(C)n(CCc2ccccc2)c2ncnc(NN)c12 | 0.3 | 3.1 | 1.0 | -0.8 | -5.1 | . | .
O=C(NNC(=O)c1nn(-c2ccc(F)cc2)ccc1=O)Nc1cccc(Cl)c1 | . | 1.3 | 9.7 | . | 34.4* | -14.3 | 25.6*
Cc1c(O)cc2c(c1O)C(=O)CC(c1ccc(O)cc1)O2 (stereo not drawn) | 2.5 | -2.8 | -1.9 | -0.2 | 33.8* | 0.1 | 22.5*
COC(=O)[C@]12C[C@H](CC(=O)N3CCOCC3)C(=O)N(Cc3ccco3)C1=C[C@H](C1CCCC1)O[C@@H]2C | . | 4.9 | 4.0 | . | . | . | .
CC1=NN(C(=O)c2ccccc2)C(O)(c2ccc(Br)cc2)C1 (stereo not drawn) | 32.2 | 8.1 | 1.7 | -1.1 | 24.0* | -4.8 | 24.9*
CC(=O)OCCn1c2nc(=O)[nH]c(=O)c-2nc2cc(C)c(C)cc21 | 11.9 | 23.6 | 20.4* | -176.2 | 36.7* | 50.5* | 34.0*
OC(c1ccccc1)(c1ccccc1)C1CCN(CCCOc2ccc(OC(F)(F)F)cc2)CC1 | . | 12.6 | -5.2 | . | . | . | .
CCN1CCN(c2ccc(S(=O)(=O)N3CCCCC3)cc2NC(=O)c2ccc(OC(F)F)cc2)CC1 | -10.8 | 0.5 | -2.0 | -1.7 | 6.8 | . | .
O=C(O)c1c[nH]c2c([N+](=O)[O-])cccc2c1=O | 3.6 | 9.2 | 1.3 | 0.2 | 23.7* | -5.1 | 22.8*
CC(OC(=O)c1ccc(NC(=O)CC#N)cc1)C(=O)NC(c1ccccc1)c1ccccc1 (stereo not drawn) | -76.9 | -56.2 | -50.6 | 4.6 | 29.5* | 4.4 | 0.6
O=C(Cn1nnc(N2CCCCC2)n1)NN=Cc1ccccc1O | . | -6.7 | 1.3 | . | -5.2 | . | .
SMILES | HTRA1 inh | mABHD4 FP | SIAE primary | DAGLB inh | TCR-CD3 inh | BSA TAMRA ctr | TCR-CD3 conf
CN1CCN(S(=O)C23CC4CC(CC(C4)C2)C3)CC1 (stereo not drawn) | -4.5 | 3.2 | 6.8 | 2.1 | 3.0 | . | .
O=C(N/N=C/c1cc2c(cc1[N+](=O)[O-])OCO2)c1ccc2c(c1)OCO2 | 0.4 | 10.1 | -3.9 | 1.7 | -8.9 | . | .
CCc1ccc(N2CC(C(=O)OCc3nc4ccsc4c(=O)[nH]3)CC2=O)cc1 (stereo not drawn) | 12.2 | 3.3 | -1.6 | -0.8 | 27.3* | -11.4 | 12.2
COc1ccc(OCC(=O)Nc2cc(S(=O)(=O)N3CCCCC3)ccc2OC)cc1 | 3.0 | -0.1 | -2.5 | -0.4 | -6.0 | . | .
CCN(CC)c1ccc2nc3ccc(N)cc3[n+](-c3ccccc3)c2c1 | 22.3 | 10.7 | -10.9 | 15.8 | 123.5* | 121.4* | 96.7*
CN(CC1CCOCC1)C(=O)CC1C(=O)NCCN1C/C=C/c1ccccc1 (stereo not drawn) | 3.0 | -0.2 | -1.7 | 0.3 | 94.7* | -0.7 | -0.4
O=C(Nc1ccccc1)c1ccccc1NC(=O)c1ccccc1[N+](=O)[O-] | -15.1 | 2.2 | -4.9 | -3.4 | -4.2 | . | .
CC1=NN(C(=O)c2ccccc2Cl)C(O)(c2ccccc2)C1 (stereo not drawn) | 3.5 | -6.8 | 2.7 | 2.5 | 20.8* | -17.2 | 4.7
CCCOc1ccc(C(=O)N2CCC(Oc3cccnc3)CC2)cc1 | . | 3.7 | 2.8 | . | . | . | .
CCCC[C@H]1C2CC(OC(=O)Nc3ccc(F)cc3)C(C2)[C@H]2CCCCN21 (stereo partly drawn) | . | -0.1 | 1.3 | . | . | . | .
CCOC(=O)[C@@H](CCc1ccccc1)N[C@@H](C)C(=O)N1CCC[C@H]1C(=O)O | . | 0.2 | -5.4 | . | . | . | .
CNc1nc(NCCOc2ccccc2Cl)c2sccc2n1 | . | 7.1 | -1.8 | . | -5.6 | . | .
Cc1ccc(NC(=O)C(C)OC(=O)c2ccc(NC(=O)CC#N)cc2)cc1S(=O)(=O)N1CCOCC1 (stereo not drawn) | -40.3 | -63.9 | -92.0 | -1.1 | 26.7* | -2.8 | 3.6
CCCCCCN1CCS(=O)(=O)N(Cc2ccc(C)cc2)C(C(=O)OC)C1 (stereo not drawn) | . | 1.9 | 6.1 | . | . | . | .
